# In ChEMBL document CHEMBL4041470, “Isolation, Structure Elucidation, and Absolute Configuration of Highly Oxygenated Germacranolides from Carpesium cernuum” (J Nat Prod, 2016):
# System: A549
# Assay: Cytotoxicity against human A549 cells assessed as reduction in cell viability after 72 hrs by MTT assay
# Format: functional, cell-based
# Conditions: A549, 72 h
# In short: (§1)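 Human cancer cells grown in 96-well plates and exposed for 72 h at 37 °C under 5% CO2. Survival rates read by MTT assay, with doxorubicin as positive control. IC50 reported as the mean of triplicate determinations.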
row,SMILES,IC50
1,C/C=C(/C)C(=O)O[C@H]1[C@@H](O)[C@@H]2[C@H](OC(=O)[C@H]2COC)[C@@H](OC(=O)C(C)CC)[C@@](C)(O)C(=O)CC[C@H]1C (relative stereo),90.4 µM
2,C/C=C(/C)C(=O)O[C@H]1[C@@H](O)[C@@H]2[C@H](OC(=O)[C@H]2COC)[C@@H](OC(=O)C(C)C)[C@@](C)(O)C(=O)CC[C@H]1C,> 100 µM
3,C=C1C(=O)O[C@H]2[C@H]1[C@@H](O)[C@]1(O)O[C@@H](C[C@H]1C)C[C@](C)(O)[C@@H]2OC(=O)/C(C)=C\C (relative stereo),> 100 µM
4,C=C1C(=O)O[C@H]2[C@H]1[C@@H](O)[C@]1(O)O[C@@H](C[C@H]1C)C[C@](C)(O)[C@@H]2OC(=O)C(C)C,> 100 µM
5,C=C1C(=O)O[C@H]2[C@H]1[C@H](O)[C@H](OC(=O)/C(C)=C\C)[C@H](C)CCC(=O)[C@](C)(O)[C@@H]2OC(=O)C(C)C,12.1 µM
6,C=C1C(=O)O[C@H]2[C@H]1[C@H](OC(=O)C(C)C)C(=O)[C@H](C)CCC[C@](C)(O)[C@@H]2OC(=O)C(C)C,29.9 µM
7,C/C=C(/C)C(=O)O[C@@H]1[C@H]2OC(=O)[C@@H](COC)[C@@H]2[C@H](O)[C@H](OC(=O)CC(C)C)[C@H](C)CCC(=O)[C@]1(C)O,> 100 µM
8,COc1cccc2c1C(=O)c1c(O)c3c(c(O)c1C2=O)C[C@@](O)(C(=O)CO)C[C@@H]3O[C@H]1C[C@H](N)[C@H](O)[C@H](C)O1 [DOXORUBICIN],0.015 µM
9,C=C1C(=O)O[C@H]2[C@H]1[C@H](OC(=O)/C(C)=C\C)C(=O)[C@H](C)CCC[C@](C)(O)[C@@H]2OC(=O)C(C)C (relative stereo),18.4 µM
10,C=C1C(=O)O[C@H]2[C@H]1[C@H](O)[C@]1(O)O[C@@H](C[C@H]1C)C[C@](C)(O)[C@@H]2OC(=O)/C(C)=C\C,> 100 µM
11,C/C=C(/C)C(=O)O[C@H]1[C@@H](O)[C@@H]2[C@H](OC(=O)[C@H]2COC)[C@@H](OC(=O)/C(C)=C\C)[C@@](C)(O)C(=O)CC[C@H]1C (relative stereo),> 100 µM

# System: MDA-MB-231
# Assay: Cytotoxicity against human MDA-MB-231 cells assessed as reduction in cell viability after 72 hrs by MTT assay
# Format: functional, cell-based
# Conditions: MDA-MB-231, 72 h
# In short: as §1
row,SMILES,IC50
1,C/C=C(/C)C(=O)O[C@H]1[C@@H](O)[C@@H]2[C@H](OC(=O)[C@H]2COC)[C@@H](OC(=O)C(C)CC)[C@@](C)(O)C(=O)CC[C@H]1C (relative stereo),> 100 µM
2,C/C=C(/C)C(=O)O[C@H]1[C@@H](O)[C@@H]2[C@H](OC(=O)[C@H]2COC)[C@@H](OC(=O)C(C)C)[C@@](C)(O)C(=O)CC[C@H]1C,> 100 µM
3,C=C1C(=O)O[C@H]2[C@H]1[C@@H](O)[C@]1(O)O[C@@H](C[C@H]1C)C[C@](C)(O)[C@@H]2OC(=O)/C(C)=C\C (relative stereo),> 100 µM
4,C=C1C(=O)O[C@H]2[C@H]1[C@@H](O)[C@]1(O)O[C@@H](C[C@H]1C)C[C@](C)(O)[C@@H]2OC(=O)C(C)C,> 100 µM
5,C=C1C(=O)O[C@H]2[C@H]1[C@H](O)[C@H](OC(=O)/C(C)=C\C)[C@H](C)CCC(=O)[C@](C)(O)[C@@H]2OC(=O)C(C)C,2.02 µM
6,C=C1C(=O)O[C@H]2[C@H]1[C@H](OC(=O)C(C)C)C(=O)[C@H](C)CCC[C@](C)(O)[C@@H]2OC(=O)C(C)C,7.48 µM
7,C/C=C(/C)C(=O)O[C@@H]1[C@H]2OC(=O)[C@@H](COC)[C@@H]2[C@H](O)[C@H](OC(=O)CC(C)C)[C@H](C)CCC(=O)[C@]1(C)O,> 100 µM
8,COc1cccc2c1C(=O)c1c(O)c3c(c(O)c1C2=O)C[C@@](O)(C(=O)CO)C[C@@H]3O[C@H]1C[C@H](N)[C@H](O)[C@H](C)O1 [DOXORUBICIN],0.13 µM
9,C=C1C(=O)O[C@H]2[C@H]1[C@H](OC(=O)/C(C)=C\C)C(=O)[C@H](C)CCC[C@](C)(O)[C@@H]2OC(=O)C(C)C (relative stereo),7.53 µM
10,C=C1C(=O)O[C@H]2[C@H]1[C@H](O)[C@]1(O)O[C@@H](C[C@H]1C)C[C@](C)(O)[C@@H]2OC(=O)/C(C)=C\C,> 100 µM
11,C/C=C(/C)C(=O)O[C@H]1[C@@H](O)[C@@H]2[C@H](OC(=O)[C@H]2COC)[C@@H](OC(=O)/C(C)=C\C)[C@@](C)(O)C(=O)CC[C@H]1C (relative stereo),> 100 µM

# System: BEL-7404 tumor cell line
# Assay: Cytotoxicity against human Bel7404 cells assessed as reduction in cell viability after 72 hrs by MTT assay
# Format: functional, cell-based
# Conditions: BEL-7404, 72 h
# In short: as §1
row,SMILES,IC50
1,C/C=C(/C)C(=O)O[C@H]1[C@@H](O)[C@@H]2[C@H](OC(=O)[C@H]2COC)[C@@H](OC(=O)C(C)CC)[C@@](C)(O)C(=O)CC[C@H]1C (relative stereo),62.9 µM
2,C/C=C(/C)C(=O)O[C@H]1[C@@H](O)[C@@H]2[C@H](OC(=O)[C@H]2COC)[C@@H](OC(=O)C(C)C)[C@@](C)(O)C(=O)CC[C@H]1C,71.7 µM
3,C=C1C(=O)O[C@H]2[C@H]1[C@@H](O)[C@]1(O)O[C@@H](C[C@H]1C)C[C@](C)(O)[C@@H]2OC(=O)/C(C)=C\C (relative stereo),56.4 µM
4,C=C1C(=O)O[C@H]2[C@H]1[C@@H](O)[C@]1(O)O[C@@H](C[C@H]1C)C[C@](C)(O)[C@@H]2OC(=O)C(C)C,81.9 µM
5,C=C1C(=O)O[C@H]2[C@H]1[C@H](O)[C@H](OC(=O)/C(C)=C\C)[C@H](C)CCC(=O)[C@](C)(O)[C@@H]2OC(=O)C(C)C,1.8 µM
6,C=C1C(=O)O[C@H]2[C@H]1[C@H](OC(=O)C(C)C)C(=O)[C@H](C)CCC[C@](C)(O)[C@@H]2OC(=O)C(C)C,7.32 µM
7,C/C=C(/C)C(=O)O[C@@H]1[C@H]2OC(=O)[C@@H](COC)[C@@H]2[C@H](O)[C@H](OC(=O)CC(C)C)[C@H](C)CCC(=O)[C@]1(C)O,79 µM
8,COc1cccc2c1C(=O)c1c(O)c3c(c(O)c1C2=O)C[C@@](O)(C(=O)CO)C[C@@H]3O[C@H]1C[C@H](N)[C@H](O)[C@H](C)O1 [DOXORUBICIN],0.13 µM
9,C=C1C(=O)O[C@H]2[C@H]1[C@H](OC(=O)/C(C)=C\C)C(=O)[C@H](C)CCC[C@](C)(O)[C@@H]2OC(=O)C(C)C (relative stereo),7.35 µM
10,C=C1C(=O)O[C@H]2[C@H]1[C@H](O)[C@]1(O)O[C@@H](C[C@H]1C)C[C@](C)(O)[C@@H]2OC(=O)/C(C)=C\C,69.6 µM
11,C/C=C(/C)C(=O)O[C@H]1[C@@H](O)[C@@H]2[C@H](OC(=O)[C@H]2COC)[C@@H](OC(=O)/C(C)=C\C)[C@@](C)(O)C(=O)CC[C@H]1C (relative stereo),88.1 µM

# System: HCT-116
# Assay: Cytotoxicity against human HCT116 cells assessed as reduction in cell viability after 72 hrs by MTT assay
# Format: functional, cell-based
# Conditions: HCT-116, 72 h
# In short: as §1
row,SMILES,IC50
1,C/C=C(/C)C(=O)O[C@H]1[C@@H](O)[C@@H]2[C@H](OC(=O)[C@H]2COC)[C@@H](OC(=O)C(C)CC)[C@@](C)(O)C(=O)CC[C@H]1C (relative stereo),58 µM
2,C/C=C(/C)C(=O)O[C@H]1[C@@H](O)[C@@H]2[C@H](OC(=O)[C@H]2COC)[C@@H](OC(=O)C(C)C)[C@@](C)(O)C(=O)CC[C@H]1C,49.6 µM
3,C=C1C(=O)O[C@H]2[C@H]1[C@@H](O)[C@]1(O)O[C@@H](C[C@H]1C)C[C@](C)(O)[C@@H]2OC(=O)/C(C)=C\C (relative stereo),> 100 µM
4,C=C1C(=O)O[C@H]2[C@H]1[C@@H](O)[C@]1(O)O[C@@H](C[C@H]1C)C[C@](C)(O)[C@@H]2OC(=O)C(C)C,> 100 µM
5,C=C1C(=O)O[C@H]2[C@H]1[C@H](O)[C@H](OC(=O)/C(C)=C\C)[C@H](C)CCC(=O)[C@](C)(O)[C@@H]2OC(=O)C(C)C,0.87 µM
6,C=C1C(=O)O[C@H]2[C@H]1[C@H](OC(=O)C(C)C)C(=O)[C@H](C)CCC[C@](C)(O)[C@@H]2OC(=O)C(C)C,2.65 µM
7,C/C=C(/C)C(=O)O[C@@H]1[C@H]2OC(=O)[C@@H](COC)[C@@H]2[C@H](O)[C@H](OC(=O)CC(C)C)[C@H](C)CCC(=O)[C@]1(C)O,71.5 µM
8,COc1cccc2c1C(=O)c1c(O)c3c(c(O)c1C2=O)C[C@@](O)(C(=O)CO)C[C@@H]3O[C@H]1C[C@H](N)[C@H](O)[C@H](C)O1 [DOXORUBICIN],0.007 µM
9,C=C1C(=O)O[C@H]2[C@H]1[C@H](OC(=O)/C(C)=C\C)C(=O)[C@H](C)CCC[C@](C)(O)[C@@H]2OC(=O)C(C)C (relative stereo),5.51 µM
10,C=C1C(=O)O[C@H]2[C@H]1[C@H](O)[C@]1(O)O[C@@H](C[C@H]1C)C[C@](C)(O)[C@@H]2OC(=O)/C(C)=C\C,37.5 µM
11,C/C=C(/C)C(=O)O[C@H]1[C@@H](O)[C@@H]2[C@H](OC(=O)[C@H]2COC)[C@@H](OC(=O)/C(C)=C\C)[C@@](C)(O)C(=O)CC[C@H]1C (relative stereo),36.4 µM
